Series [1] relates to L1210. Description: Concentration that causes a mitotic index (fraction of cells in mitosis divided by total cells) of 0.5 for cultured lymphoid leukemia L1210 cells after exposure of 12 hr. The class given is functional, Mus musculus. In a few lines:
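Cultured lymphoid leukemia L1210 cells exposed to agent for 12 h. Mitotic index is the fraction of cells in mitosis over total cells. The value is the agent concentration giving a mitotic index of 0.5.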

The test system of series [2] is L1210. In words: Antiproliferative activity against lymphoid leukemia L1210 cells after 48 hr exposure. The settings on record: Mus musculus, L1210, 48 h; read-out: ID50 (the source's name). The class given is functional.
Series [3] concerns Mus musculus. Description: Increase in life span of mice with lymphocytic leukemia P388 10E6 tumor cell implant (intraperitoneally) at the highest nontoxic dose of 100 mg/kg tested. In kind it is functional. The settings on record: P388, ip, route intraperitoneal. A digest of the protocol: (§1)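 Mice bore P388 lymphocytic leukemia. The value is the increase in life span at the highest nontoxic dose tested, with toxicity judged by weight change.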

Series [4] deals with Mus musculus. In words: Increase in life span of mice with lymphocytic leukemia P388 10E6 tumor cell implant (intraperitoneally) at the highest nontoxic dose of 200 mg/kg tested. The class given is functional. Conditions: P388, ip, route intraperitoneal. A digest of the protocol: as §1
Series [5] relates to Mus musculus. In words: Compound tested for weight change in mice at a dose of 400 mg/kg; Toxic. In kind it is toxicity, organism-based. The arrangement: dose 400 mg/kg. Conditions: in vivo.
Series [6] deals with Mus musculus. In words: Increase in life span of mice with lymphocytic leukemia P388 10E6 tumor cell implant (intraperitoneally) at the highest nontoxic dose of 300 mg/kg tested. The class given is functional. The settings on record: P388, ip, route intraperitoneal. A digest of the protocol:
as §1

For series [7], the system named is Mus musculus. In words: Increase in life span of mice with lymphocytic leukemia P388 10E6 tumor cell implant (intraperitoneally) at the highest nontoxic dose of 75 mg/kg tested. Conditions: P388, ip, route intraperitoneal. In kind it is functional. In a few lines: as §1
The test system of series [8] is Mus musculus. Description: Increase in life span of mice with lymphocytic leukemia P388 10E6 tumor cell implant (intraperitoneally) at the highest nontoxic dose of 150 mg/kg tested. In kind it is functional. The settings on record: P388, ip, route intraperitoneal. In a few lines: as §1
Series [9] concerns Mus musculus. Description: Compound tested for weight change in mice at a dose of 200 mg/kg; Toxic. The class given is toxicity, organism-based. Details: dose 200 mg/kg. The settings on record: in vivo.

One may read the ILS as the gain in survival time of treated over control animals, in per cent. A high value points to a large benefit in survival.

With `CCOC(=O)Nc1cc2c(c(N)n1)N=C(c1ccccc1)CO2`, in series [1], the MI0.5 was found to be 0.56 µM. Further, the IC50 in series [2] amounted to 225 nM. The molecule further came in with an ILS at 100 mg/kg in series [3] of 44%. Besides, the ILS at 200 mg/kg in [4] stood at 80%. Further, the Toxicity result in series [5] is recorded as “Toxic”.
As to `CCOC(=O)Nc1cc2c(c(N)n1)N=C(c1ccc(Cl)cc1)CO2`, in [2], the IC50 was greater than 3000 nM. In addition, the ILS at 300 mg/kg in series [6] amounted to 0%.
Molecule `CCOC(=O)Nc1cc2c(c(N)n1)N=C(c1ccc(OC)cc1)CS2` yielded an MI0.5 in [1] of 4.9 µM. In [2], the IC50 was found to be 340 nM. In series [6], the ILS at 300 mg/kg amounted to 3%.
For `CCOC(=O)Nc1cc2c(c(N)n1)N=C(c1cccc(OC)c1)CS2`, the MI0.5 in series [1] was found to be 2 µM. The IC50 in [2] amounted to 530 nM. The same molecule showed an ILS at 75 mg/kg in [7] of 3%.
For `CCOC(=O)Nc1cc2c(c(N)n1)N=C(c1ccccc1)CS2`, the MI0.5 in [1] is greater than 10 µM. Further, the IC50 in series [2] was found to be 6100 nM. The same molecule had an ILS at 300 mg/kg in series [6] of 0%.
On to `CCOC(=O)Nc1cc2c(c(N)n1)N=C(c1ccccc1)C(C)(C)S2`, for which, in series [2], the IC50 is greater than 10000 nM.
Molecule `CCOC(=O)Nc1cc2c(c(N)n1)N=C(c1ccccc1)C(C)O2` (stereo not given) showed an MI0.5 in [1] of 0.49 µM. The IC50 in [2] is 110 nM. The molecule further registered an ILS at 100 mg/kg in series [3] of 49%.
On to `CCOC(=O)Nc1cc2oc(=O)c(-c3ccccc3)nc2c(N)n1`, for which the IC50 in series [2] was found to be 3000 nM. Further, the increase in lifespan (ILS) at 300 mg/kg in series [6] came to 0%.
As for `CCOC(=O)Nc1cc2c(c(N)n1)N=C(c1cc(OC)cc(OC)c1)C(C)O2` (stereo not given), the MI0.5 in [1] was 2.9 µM. Moreover, in [2], the IC50 came to 1250 nM.
In series [1], `CCOC(=O)Nc1cc2c(c(N)n1)N=C(c1ccccc1)C(C)S2` (stereo not given) yielded an MI0.5 of 9.6 µM. Further, the IC50 in series [2] is 1600 nM. In [8], this molecule had an ILS at 150 mg/kg of 10%.
In turn, `CCOC(=O)Nc1cc2c(c(/N=C/N(C)C)n1)N=C(c1ccccc1)CO2` registered an MI0.5 in series [1] of 0.78 µM. The IC50 in series [2] stood at 310 nM. In series [3], this molecule came in with an ILS at 100 mg/kg of 1%. In [9], the Toxicity result was “Toxic”.
Consider `CCOC(=O)Nc1cc2c(c(N)n1)N=C(c1cc(OC)c(OC)c(OC)c1)CO2`, for which the IC50 in series [2] is greater than 3000 nM. In series [6], this molecule displayed an ILS at 300 mg/kg of 0%.
For the molecule `CCOC(=O)Nc1cc2c(c(N)n1)N=C(c1ccc([N+](=O)[O-])cc1)CO2`, in [2], the IC50 was greater than 3000 nM. In [6], the ILS at 300 mg/kg was 0%.
In [1], `CCOC(=O)Nc1cc2c(c(N)n1)N=C(c1ccccc1)C(c1ccccc1)O2` (stereo not given) displayed an MI0.5 of 3 µM. Also, in series [2], the IC50 came to 880 nM. The ILS at 200 mg/kg in [4] came out at 2%.
Molecule `CCOC(=O)Nc1cc2c(c(N)n1)N=C(c1ccc3ccccc3c1)CS2` had an MI0.5 in [1] of 3 µM. In series [2], the IC50 was determined as 580 nM. The molecule also showed an ILS at 300 mg/kg in series [6] of 5%.
Molecule `CCOC(=O)Nc1cc2c(c(NC(=O)CBr)n1)N=C(c1ccccc1)CO2` had an MI0.5 in [1] of 11 µM. The IC50 in [2] turned out to be 2200 nM.
The molecule `CCOC(=O)Nc1cc2c(c(N)n1)N=C(c1cccc(OC)c1)CO2` showed an MI0.5 in [1] of 0.1 µM. Besides, the IC50 in [2] came to 52 nM.

Values taken from ChEMBL document CHEMBL1122394, “Synthesis of potential anticancer agents. Pyrido[4,3-b][1,4]oxazines and pyrido[4,3-b][1,4]thiazines” (J Med Chem, 1983).
